In ChEMBL document CHEMBL4316619 (Bioorg Med Chem Lett, 2019):
Calls of active or inactive are those of the source. The rule behind the calls is not given here.

Legend:
Influenza A virus [1] = experiment: Antiviral activity against Influenza A virus A/PR/8/34 (H1N1) infected in MDCK cells assessed as fold reduction in virus titer at 10 uM measured after 48 hrs by hemagglutination assay relative to control; format: functional, A/Puerto Rico/8/1934(H1N1)
Method in brief: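 MDCK cells were infected with A/PR/8/34 (H1N1) at MOI 0.1 and incubated with compound for 48 h. Supernatant virus was then quantified by hemagglutination assay and standard TCID50 analysis. The single-concentration screen used 10 μM and reports fold reduction in titer. Dose-response runs used triplicate cultures, with percent titer decrease back-calculated from TCID50.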

MDCK = experiment: Cytotoxicity against MDCK cells assessed as reduction in cell viability measured after 48 hrs by CellTiter Glo assay; format: cell-based, Canis lupus familiaris; details: dog
Method in brief: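 MDCK cells were incubated with compound under the conditions of the 48 h replication assay. Cytotoxicity was read with the CellTiter-Glo ATP viability assay. Follow-up viability testing used 5, 10, 50 and 100 μM.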

Influenza A virus [2] = experiment: Antiviral activity against Influenza A virus (A/California/7/2009(H1N1)) infected in MDCK cells assessed as reduction in virus-induced cytopathic effect measured on day 5 by Celltiter-Glo luminescence assay; format: functional, organism-based; details: 120 h
Method in brief: (§1)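 MDCK cells were infected with seasonal influenza A strains through NIAID resources and scored for protection from virus-induced cell death. Compounds were tested at four concentrations (0.8, 4, 20, 100 μM). EC50/EC90 (reduction of viral cell death) and CC50 (reduction of cell viability) were derived in μM, and SI50 = CC50/EC50.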

Influenza A virus H3N2 = experiment: Antiviral activity against Influenza A virus (A/Brisbane/10/2007(H3N2)) infected in MDCK cells assessed as reduction in virus-induced cytopathic effect measured on day 5 by Celltiter-Glo luminescence assay; format: functional, organism-based; details: 120 h; method in brief: as §1
Influenza B virus = experiment: Antiviral activity against Influenza B virus (B/Brisbane/60/2008) infected in MDCK cells assessed as reduction in virus-induced cytopathic effect measured on day 5 by Celltiter-Glo luminescence assay; format: functional, organism-based
[3] = Cytotoxicity against MDCK cells assessed as reduction in cell viability measured on day 5 by Celltiter-Glo luminescence assay; format: cell-based, Canis lupus familiaris; details: dog, MDCK cells; method in brief: as §1
[4] = Stability of the compound in mouse liver microsomes assessed as parent compound remaining measured after 15 mins; format: ADME, Microsome; details: read-out: Stability
Method in brief: (§2)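 Mouse liver microsomes; percent parent compound remaining measured at 0, 15 and 30 min.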

[5] = target: Luciferin 4-monooxygenase (Photinus pyralis) (UniProt P08659); experiment: Effect on firefly luciferase activity expressed in 293 cells at 50 uM by luminescence assay; format: cell-based
Chain of Luciferin 4-monooxygenase (Photinus pyralis) (P08659 whole entry): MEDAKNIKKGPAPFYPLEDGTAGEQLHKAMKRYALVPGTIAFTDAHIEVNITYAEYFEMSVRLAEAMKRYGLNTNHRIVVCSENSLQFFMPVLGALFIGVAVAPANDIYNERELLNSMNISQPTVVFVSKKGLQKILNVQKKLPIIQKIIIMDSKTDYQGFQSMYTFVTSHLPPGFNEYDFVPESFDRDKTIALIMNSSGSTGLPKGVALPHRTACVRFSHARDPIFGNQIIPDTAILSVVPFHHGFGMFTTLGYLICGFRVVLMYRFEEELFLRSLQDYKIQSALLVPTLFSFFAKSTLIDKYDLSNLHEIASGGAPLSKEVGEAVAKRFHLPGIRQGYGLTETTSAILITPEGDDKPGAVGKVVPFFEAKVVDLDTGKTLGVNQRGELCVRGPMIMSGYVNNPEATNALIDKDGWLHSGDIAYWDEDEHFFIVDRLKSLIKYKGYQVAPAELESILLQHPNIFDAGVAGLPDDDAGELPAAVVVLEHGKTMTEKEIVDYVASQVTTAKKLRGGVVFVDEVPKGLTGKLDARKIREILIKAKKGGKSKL

[6] = Stability of the compound in mouse liver microsomes assessed as parent compound remaining measured after 30 mins; format: ADME, Microsome; details: read-out: Stability; method in brief: as §2
Influenza A virus [7] = experiment: Effect on NS1 protein expression in Influenza A virus A/PR/8/34 (H1N1) infected in MDCK cells at 20 uM by Western blot analysis; format: functional, organism-based; details: A/Puerto Rico/8/1934(H1N1)
Method in brief: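 MDCK cells, uninfected or infected with A/PR/8/34, treated with DMSO or compound at 20 μM. NS1 protein detected by Western blot, with α-tubulin as loading control.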

[8] = Stability of the compound in mouse liver microsomes assessed as parent compound remaining measured immediately; format: ADME, Microsome; details: read-out: Stability; method in brief: as §2
[9] = Aqueous kinetic solubility of the compound; format: physicochemical; details: buffer
Saccharomyces cerevisiae = experiment: Effect on growth of Yeast 9526-6-2 harboring pYES at 50 uM measured up to 60 hrs; format: organism-based; details: in vivo
Method in brief: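 Control yeast carrying empty pYES and NS1-expressing NS1-pYES strain grown with DMSO or compound at 50 μM. Growth measured as OD600 at 22, 42 and 60 h.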

[10] = target: Non-structural protein 1 (Influenza A virus (strain A/Puerto Rico/8/1934 H1N1)) (UniProt P03496); experiment: Inhibition of NS1 in Influenza A virus A/PR/8/34 (H1N1) infected in MDCK cells assessed as restoration of protein-induced reduction in IFN-beta mRNA expression at 20 uM measured after 6 hrs by RT-PCR analysis; format: cell-based; details: Influenza A virus (A/Puerto Rico/8/1934(H1N1))
Chain of Non-structural protein 1 (Influenza A virus (strain A/Puerto Rico/8/1934 H1N1)) (P03496 whole entry): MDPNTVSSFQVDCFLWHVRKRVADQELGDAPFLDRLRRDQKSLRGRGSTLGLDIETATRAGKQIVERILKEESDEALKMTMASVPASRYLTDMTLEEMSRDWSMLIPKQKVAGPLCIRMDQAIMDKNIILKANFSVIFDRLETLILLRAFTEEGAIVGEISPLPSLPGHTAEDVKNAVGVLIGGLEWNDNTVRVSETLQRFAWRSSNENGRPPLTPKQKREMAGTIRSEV
Method in brief: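 MDCK cells infected with A/PR/8/34 at MOI 2 and incubated 6 h with compound at 20 μM. Cells harvested; IFN-β and β-actin mRNA detected by RT-PCR. Poly(I:C) lane serves as positive control for IFN-β induction.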

[11] = target: Non-structural protein 1 (Influenza A virus (strain A/Puerto Rico/8/1934 H1N1)) (UniProt P03496); experiment: Inhibition of Influenza A virus A/PR/8/34 (H1N1) NS1 expressed in 293 cells assessed as increase in poly(I:C)-induced IFN-beta reporter activity treated 16 hrs […] measured after 24 hrs by luciferase reporter gene assay; format: cell-based; details: Influenza A virus (A/Puerto Rico/8/1934(H1N1))
Method in brief: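 293 cells co-transfected with a human IFN-β promoter-driven firefly luciferase reporter and NS1 expression constructs. At 16 h post-transfection, poly(I:C) 50 μg/mL plus compound (20 μM) or 1% DMSO added for a further 24 h; luciferase read by luminometer. Untransfected cells serve as baseline.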

SMILES: COc1cc(-c2c(C#N)c(O)nc3c2c(C)nn3-c2ccccc2)cc(OC)c1OC
- fold change (FC) (Influenza A virus [1]): 16
- Activity (MDCK): Non-Toxic

SMILES: NC(=O)c1ncn([C@@H]2O[C@H](CO)[C@@H](O)[C@H]2O)n1 [RIBAVIRIN]
- EC50 (Influenza A virus [2]): 2.2 µM
- EC90 (Influenza A virus [2]): 3.5 µM
- EC50 (Influenza A virus H3N2): 28.8 µM
- EC90 (Influenza A virus H3N2): 34.9 µM

SMILES: COc1ccc(-c2c(C#N)c(O)nc3c2c(C)nn3-c2ccccc2)cc1OC
- fold change (FC) (Influenza A virus [1]): 2
- Activity (MDCK): Non-Toxic

SMILES: Cc1nn(-c2ccccc2)c2nc(N)c(C#N)c(-c3ccc(O)c(O)c3)c12
- fold change (FC) (Influenza A virus [1]): 32
- Activity (MDCK): Non-Toxic

SMILES: Cc1nn(-c2ccc(F)cc2)c2nc(N)c(C#N)c(-c3ccc(O)c(O)c3)c12
- fold change (FC) (Influenza A virus [1]): 16
- Activity (MDCK): Non-Toxic

SMILES: COc1ccc(-c2c(C#N)c(N)nc3c2c(C)nn3-c2ccccc2)cc1OC
- fold change (FC) (Influenza A virus [1]): 2
- Activity (MDCK): Non-Toxic

SMILES: CCOC(=O)c1cnc2c(c(C)nn2-c2ccc(F)cc2)c1-c1ccc(O)c(OC)c1
- fold change (FC) (Influenza A virus [1]): 16
- Activity (MDCK): Non-Toxic

SMILES: COc1ccc(-n2nc(C)c3c(-c4ccc(O)c(OC)c4)ccnc32)cc1
- fold change (FC) (Influenza A virus [1]): 32
- Activity (MDCK): Non-Toxic

SMILES: COc1cccc(-c2ccnc3c2c(C)nn3-c2ccc(F)cc2)c1
- fold change (FC) (Influenza A virus [1]): 4
- Activity (MDCK): Toxic

SMILES: COc1cccc(-n2nc(C)c3c(-c4ccc(O)c(OC)c4)ccnc32)c1
- fold change (FC) (Influenza A virus [1]): 0
- Activity (MDCK): Non-Toxic

SMILES: COc1cc(-c2c(C#N)c(N)nc3c2c(C)nn3-c2ccc(F)cc2)cc(OC)c1OC
- Activity (Influenza B virus): inactive
- fold change (FC) (Influenza A virus [1]): 0
- Activity (MDCK): Non-Toxic
- CC50 at 5 day [3]: 0.87 to 6 µM
- EC50 (Influenza A virus [2]): 18.3 µM
- EC90 (Influenza A virus [2]): 42.4 µM
- EC50 (Influenza A virus H3N2): > 50 µM
- EC90 (Influenza A virus H3N2): > 50 µM

SMILES: Cc1ccc(-n2nc(C)c3c(-c4ccc(O)c(O)c4)c(C#N)c(N)nc32)cc1
- fold change (FC) (Influenza A virus [1]): 64
- Activity (MDCK): Non-Toxic

SMILES: COc1ccc(-c2ccnc3c2c(C)nn3-c2ccc(F)cc2)cc1OC
- fold change (FC) (Influenza A virus [1]): 2
- Activity (MDCK): Non-Toxic

SMILES: COc1ccc(-c2c(C#N)c(N)nc3c2c(C)nn3-c2ccc(Cl)cc2)cc1OC
- fold change (FC) (Influenza A virus [1]): 0
- Activity (MDCK): Non-Toxic

SMILES: COc1ccc(-c2c3c(C)nn(-c4ccccc4)c3nc3[nH]c(=O)[nH]c(=O)c23)cc1OC
- fold change (FC) (Influenza A virus [1]): 4
- Activity (MDCK): Non-Toxic

SMILES: Cc1ccc(-n2nc(C)c3c(-c4ccc(O)c(O)c4)c(C#N)c(N)nc32)cc1C
- remaining at 0.25 h [4]: 78%
- Activity [5]: inactive
- Activity (Influenza B virus): inactive
- fold change (FC) (Influenza A virus [1]): 256
- Activity (MDCK): Non-Toxic
- remaining at 0.5 h [6]: 64%
- CC50 at 5 day [3]: 24.5 to 39.3 µM
- Activity (Influenza A virus [7]): inactive
- EC50 (Influenza A virus [2]): 1.2 µM
- EC90 (Influenza A virus [2]): 3.4 µM
- remaining at 0 min [8]: 100%
- Kinetic_solubility [9]: 11.6 µM
- Activity (Saccharomyces cerevisiae): Non-Toxic
- inhibition [10]: Active
- EC50 (Influenza A virus H3N2): > 50 µM
- EC90 (Influenza A virus H3N2): > 50 µM
- inhibition [11]: Active

SMILES: COc1cc(-c2c(C#N)c(N)nc3c2c(C)nn3-c2ccc(C)cc2)ccc1O
- fold change (FC) (Influenza A virus [1]): 4
- Activity (MDCK): Non-Toxic

SMILES: COc1cc(-c2ccnc3c2c(C)nn3-c2ccccc2)ccc1O
- fold change (FC) (Influenza A virus [1]): 2
- Activity (MDCK): Non-Toxic

SMILES: COc1ccc(-c2c(C#N)c(O)nc3c2c(C)nn3-c2ccc(F)cc2)cc1OC
- fold change (FC) (Influenza A virus [1]): 0
- Activity (MDCK): Non-Toxic
